Test results taken from paper PMC2978626 (The Journal of Biological Chemistry, 2010).
Where no end group is shown, it is not given here.

Experiments:
[1] = target: GBD (gelatin-binding domain of fibronectin) (Homo sapiens, UniProt P02751); test: ITC, binding to GBD
Procedure, shortened: (§1)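 Cell held GBD (proteolytic Fn fragment, dialysed into buffer) or ⁸F1⁹F1 (Pichia-expressed, Endo Hf-trimmed glycans). Syringe held uncapped synthetic test peptide at 10–20× the cell concentration. Both were degassed at 20 °C for 15 min. 2 μl preinjection, then 39 × 7 μl injections at 0.5 μl/s, 307 rpm, 360 s spacing. Averaged heats from a separate peptide-into-buffer run were subtracted; one-site binding fit.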

[2] = target: ^8F1^9F1 (module pair of fibronectin, Fn precursor residues 516–608) (Homo sapiens, UniProt P02751); test: ITC, binding to ^8F1^9F1; settings: 10 mM NaH2PO4/K2HPO4, pH 7.4, 25 °C, FnZ peptide 2.97 mM, Fn domain 0.24 mM
Procedure, shortened: as §1

[3] = target: gelatin-binding domain (GBD) of fibronectin, proteolytic fragment (human); test: ITC
[4] = target: recombinant fibronectin 100-kDa N-terminal fragment (human); test: ITC
[5] = ITC, 10 mM NaH2PO4/K2HPO4, pH 7.4, 25 °C, FnZ peptide 0.11 mM, Fn domain 0.01 mM

Sequence of GBD (gelatin-binding domain of fibronectin) (P02751 308-608 limits assumed): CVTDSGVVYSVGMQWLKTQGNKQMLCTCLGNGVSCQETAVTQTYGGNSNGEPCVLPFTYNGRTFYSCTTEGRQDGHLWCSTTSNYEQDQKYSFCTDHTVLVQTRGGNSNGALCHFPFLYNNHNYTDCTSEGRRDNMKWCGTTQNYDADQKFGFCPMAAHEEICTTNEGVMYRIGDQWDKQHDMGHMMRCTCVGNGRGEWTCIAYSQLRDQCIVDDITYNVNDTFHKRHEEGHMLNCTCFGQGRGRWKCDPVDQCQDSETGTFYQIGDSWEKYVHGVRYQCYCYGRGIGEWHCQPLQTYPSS
Sequence of ^8F1^9F1 (module pair of fibronectin, Fn precursor residues 516–608) (P02751 516-608): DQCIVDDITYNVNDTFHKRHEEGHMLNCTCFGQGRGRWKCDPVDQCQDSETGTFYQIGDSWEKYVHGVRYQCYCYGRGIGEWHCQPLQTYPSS

Q: How did the Kd [1] turn out when RNPHLMGIGGGLAGESGETTPK [FnZ peptide] was run?
A: 0.54 ± 0.04 µM

Q: And the ΔH [1, 5]?
A: -74.1 kJ/mol

Q: And the ΔS [1, 5]?
A: −30.8 cal/mol K^−1

Q: And the ΔH [2]?
A: -125 kJ/mol

Q: What about the ΔS [2] of the same molecule?
A: −77.2 cal/mol K^−1

Q: For H-RNPHLMGIGGGLAGESGETTPK-OH [FnZ synthetic peptide, residues 370-391], which Kd [3] is on record?
A: 0.54 µM

Q: And the dH [3]?
A: -74.1 kJ/mol

B1: FnZ(370-428), recombinant fragment of the fibronectin-binding protein FnZ from S. zooepidemicus (domain or fragment)
chain: GPLGSRNPHLMGIGGGLAGESGETTPKPGQTGGQGPVIETTEDTQKGMSGQSGGTIESENTKKP
Q: Which results are given for B1?
A: Kd [4]: 0.0008 µM; dH [4]: -228 kJ/mol; stoichiometry N [4]: 1.06
